Measured values as given in article PMC3068526 (Science (New York, N.Y.), 2010).

Legend:
[1] = target: T1, GOAT (Homo sapiens, UniProt Q96T53); format: cell-based
T1 sequence (Q96T53 1-435): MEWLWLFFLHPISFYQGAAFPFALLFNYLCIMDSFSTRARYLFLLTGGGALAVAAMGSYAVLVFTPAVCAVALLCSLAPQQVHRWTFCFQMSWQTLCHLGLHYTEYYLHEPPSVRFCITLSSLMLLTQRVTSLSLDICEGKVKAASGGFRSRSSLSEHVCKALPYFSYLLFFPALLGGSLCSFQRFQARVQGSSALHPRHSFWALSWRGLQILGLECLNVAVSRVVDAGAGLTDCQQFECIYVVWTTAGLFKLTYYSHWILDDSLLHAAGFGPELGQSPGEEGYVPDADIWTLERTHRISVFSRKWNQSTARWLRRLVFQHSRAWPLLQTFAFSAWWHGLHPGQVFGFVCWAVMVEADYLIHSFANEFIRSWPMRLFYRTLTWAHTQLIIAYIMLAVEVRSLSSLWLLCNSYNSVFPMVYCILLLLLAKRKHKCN
Outline: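 HeLa and HEK cells stably expressing GOAT and preproghrelin were grown in octanoic acid-supplemented medium. Acyl and desacyl ghrelin were measured after test compound exposure, either as a time course at 6 μM in HeLa cells or as a dose-response after 24 h incubation. IC50 was derived from the acyl ghrelin reduction.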

[2] = system: recombinant microsomal GOAT; test: in vitro acyltransferase inhibition assay; format: biochemical; details: 100 nM compound, within 5 min (5 min reaction), radioactive assay
[3] = system: recombinant solubilized or microsomal GOAT; test: UV crosslinking of biotin-tagged benzoyl-phenylalanine analogs to GOAT; format: binding; details: competitor at 100 μM
Outline: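 Solubilized GOAT was UV-crosslinked with biotin-tagged benzophenylalanine-containing probe analogs (L5BP, F4BP) at 5 μM, with or without 100 μM unlabelled test compound as competitor. Cross-linked GOAT was detected on immunoblots with streptavidin, and loading was checked with anti-FLAG.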

[4] = system: p300 HAT; test: in vitro inhibition of acetyl-CoA utilizing enzyme p300 HAT; format: biochemical; details: at 10 μM
[5] = system: PCAF HAT; test: in vitro inhibition of acetyl-CoA utilizing enzyme PCAF HAT; format: biochemical; details: at 10 μM
[6] = system: serotonin N-acetyltransferase; test: in vitro inhibition of serotonin N-acetyltransferase; format: biochemical; details: at 10 μM
[7] = system: cell viability; test: cell viability; format: cell-based; details: in the concentration range studied
[8] = system: GHSR-1a receptor; test: GHSR-1a receptor antagonism; format: cell-based
[9] = system: wild type (wt) C57BL6 animals; test: serum acyl and desacyl ghrelin levels in mice after intraperitoneal dosing; format: in vivo, mouse; details: 11 μmol/kg (40 mg/kg) intraperitoneal, wt C57BL6 mice on MCT diet
Outline: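 Wild-type C57BL6 mice on a medium-chain triglyceride diet were given a single IP dose of test compound at 11 μmol/kg (40 mg/kg), or the D4-Tat control or vehicle (n = 5). Serum acyl and desacyl ghrelin and percent acyl ghrelin were measured at 6, 12 and 24 h. Standard errors are reported.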

[10] = system: wt C57BL6 mice; test: body weight and QMR fat/lean mass in wt mice on MCT diet, one month treatment; format: in vivo, mouse; details: 11 μmol/kg IP every 24 h
Outline: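 Wild-type C57BL6 mice on a medium-chain triglyceride diet received test compound at 11 μmol/kg IP every 24 h for one month (n = 5) or vehicle (n = 6). Body mass was recorded daily, and fat and lean mass were determined by quantitative magnetic resonance. Standard errors are reported.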

[11] = system: wt mice; test: blood chemistries and blood cell counts after one month of treatment; format: in vivo, mouse
[12] = system: ghrelin knockout C57BL6 mice; test: body weight and adiposity in ghrelin knockout mice; format: in vivo, mouse
[13] = system: wt mice; test: weight gain in wt mice fed a high fat diet; format: in vivo, mouse
[14] = system: human islet cells; test: insulin response of human islet cells to a glucose challenge; format: cell-based; details: human islet cells pre-treated with compound
[15] = system: ghrelin knockout animals; test: intraperitoneal glucose challenge in ghrelin knockout animals; format: in vivo, mouse; details: compared to vehicle or to wt animals analyzed in parallel
[16] = system: UCP2 mRNA; test: QRT-PCR of islets and gastric fundus isolated from treated mice; format: in vivo, mouse
[17] = ghrelin knockout mice on MCT diet, 11 μmol/kg, 1 mo

Structure (SMILES): CCCCCCC(SCCNC(=O)CCNC(=O)[C@H](O)C(C)(C)COP(=O)(O)OP(=O)(O)OC[C@H]1O[C@@H](n2cnc3c(N)ncnc32)[C@H](O)[C@@H]1OP(=O)(O)O)C(=O)NC[C@H](NC(=O)[C@H](CO)NC(=O)CN)C(=O)N[C@@H](Cc1ccccc1)C(=O)N[C@@H](CC(C)C)C(=O)N[C@@H](CO)C(=O)N1CCC[C@H]1C(=O)N[C@@H](CCC(=O)O)C(=O)N[C@@H](Cc1c[nH]cn1)C(=O)N[C@@H](CCC(N)=O)C(=O)NCCCCCC(=O)N[C@@H](Cc1ccc(O)cc1)C(=O)NCC(=O)N[C@@H](CCCNC(=N)N)C(=O)N[C@@H](CCCCN)C(=O)N[C@@H](CCCCN)C(=O)N[C@@H](CCCNC(=N)N)C(=O)N[C@@H](CCCNC(=N)N)C(=O)N[C@@H](CCC(N)=O)C(=O)N[C@@H](CCCNC(=N)N)C(=O)N[C@@H](CCCNC(=N)N)C(=O)N[C@@H](CCCNC(=N)N)C(N)=O (stereo partly shown) [GO-CoA-Tat]
- inhibition of production of desacyl ghrelin ([1]; GOAT/preproghrelin stably expressing HeLa and HEK cells): not desacyl ghrelin
- exposure time needed for maximal inhibition of acyl ghrelin ([1]; preproghrelin/GOAT-transfected HeLa and HEK cells, 6 μM in HeLa time course): 24 h
- GOAT inhibition [2]: Virtually complete GOAT inhibition
- blocking of cross-linking of F4BP/L5BP analogs to GOAT (competitor) [3]: can be blocked by GO-CoA-Tat
- inhibition of p300 HAT [4]: less than 15%
- inhibition of PCAF HAT [5]: less than 15%
- inhibition of serotonin N-acetyltransferase [6]: less than 15%
- toxicity to cell viability [7]: non-toxic
- antagonism of GHSR-1a receptor [8]: does not antagonize
- serum levels of desacyl ghrelin [9]: no significant effect
- time of maximum inhibition of serum acyl ghrelin after administration [9]: 6 h
- serum levels of acyl ghrelin ([9]; n = 5, 6, 12 and 24 h): decreased serum levels of acyl ghrelin
- weight gain ([10]; n = 5 vs vehicle n = 6): prevented the significant weight gain
- fat mass (QMR) ([10]; relative to controls): significantly lower fat mass
- lean mass (QMR) ([10]; relative to controls): but not lean mass
- IGF-1 levels [11]: lower IGF-1 levels
- blood glucose [11]: lower blood glucose
- generalized toxicity by blood chemistries and blood cell counts [11]: no evidence of liver, renal, pancreas, or bone marrow toxicities
- fat mass (QMR) [12, 17]: did not significantly alter
- lean mass (QMR) [12, 17]: did not significantly alter
- weight ([12]; ghrelin knockout mice on MCT diet, 11 μmol/kg, 1 mo, n = 5 vs vehicle n = 5): did not significantly alter
- weight gain of treated ghrelin knockout mice versus treated age-matched wt mice ([12]; separate long term study, one month of administration): gained more weight
- fat mass [13]: relative reduction of fat mass
- food intake [13]: no effect on food intake
- lean mass [13]: without a change in lean mass
- weight gain [13]: slowed weight gain
- insulin response to a glucose challenge [14]: statistically significant increase in insulin response
- effect in glucose challenge [15]: did not have a significant effect
- effects on UCP2 mRNA in the gastric fundus ([16]; gastric fundus from mice treated 24 h prior to isolation, n = 3): non-statistically significant effects
- reduction in UCP2 mRNA in islets ([16]; islets isolated from mice treated 24 h prior to isolation, compared to D4-tat treated mice, n = 3): 20 fold
- levels of insulin, ghrelin, or GHSR mRNAs in islets ([16]; islets isolated from treated mice, compared to D4-tat treated mice): no change
